Reference: ChEMBL document CHEMBL3351868, “Structure-affinity relationships and pharmacological characterization of new alkyl-resorcinol cannabinoid receptor ligands: Identification of a dual cannabinoid receptor/TRPA1 channel agonist” (Bioorg Med Chem, 2014)

Experiments:
[1] = biological target: T1, Cannabinoid receptor 1 (Homo sapiens, UniProt P21554); assay: Displacement of [3H]CP-55,940 from human recombinant CB1 receptor expressed in HEK293 cell membranes
[2] = biological target: T2, Cannabinoid receptor 2 (Homo sapiens, UniProt P34972); assay: Displacement of [3H]CP-55,940 from human recombinant CB2 receptor expressed in HEK293 cell membranes
[3] = species on record: Homo sapiens; assay: Selectivity index, ratio of Ki for human recombinant CB2 receptor to Ki for human recombinant CB1 receptor
[4] = species on record: Homo sapiens; assay: Selectivity index, ratio of Ki for human recombinant CB1 receptor to Ki for human recombinant CB2 receptor
[5] = test system: COS-7; assay: Inhibition of MGL in African green monkey COS7 cells cytosolic fraction assessed as reduction in 2-arachidonoyl-[3H]-glycerol hydrolysis at 10 uM by scintillation counting method; format: cell-based; conditions: Chlorocebus aethiops
[6] = biological target: T3, Fatty-acid amide hydrolase 1 (Rattus norvegicus, UniProt P97612); assay: Inhibition of FAAH in rat brain membranes assessed as reduction in [14C] anandamide hydrolysis by scintillation counting method; format: cell membranes, Membrane
T3 sequence (P97612 whole entry): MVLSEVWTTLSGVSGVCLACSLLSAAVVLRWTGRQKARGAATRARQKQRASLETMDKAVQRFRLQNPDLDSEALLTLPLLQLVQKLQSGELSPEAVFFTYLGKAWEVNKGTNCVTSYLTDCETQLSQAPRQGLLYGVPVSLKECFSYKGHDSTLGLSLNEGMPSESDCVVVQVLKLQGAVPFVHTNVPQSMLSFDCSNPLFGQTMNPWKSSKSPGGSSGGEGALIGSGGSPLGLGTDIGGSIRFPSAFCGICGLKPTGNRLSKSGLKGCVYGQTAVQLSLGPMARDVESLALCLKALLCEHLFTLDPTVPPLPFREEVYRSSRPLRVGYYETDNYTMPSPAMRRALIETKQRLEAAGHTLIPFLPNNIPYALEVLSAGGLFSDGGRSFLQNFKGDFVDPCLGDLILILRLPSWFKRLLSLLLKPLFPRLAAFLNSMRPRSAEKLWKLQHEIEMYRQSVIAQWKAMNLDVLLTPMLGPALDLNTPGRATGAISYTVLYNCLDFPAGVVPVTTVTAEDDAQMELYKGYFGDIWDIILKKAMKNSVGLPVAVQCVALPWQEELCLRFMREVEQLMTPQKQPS

[7] = biological target: T4, Fatty-acid amide hydrolase 1 (Rattus norvegicus) (UniProt P97612); assay: Inhibition of FAAH in rat brain membranes assessed as reduction in [14C] anandamide hydrolysis at 10 uM by scintillation counting method; format: cell membranes; conditions: Membrane
T4 sequence (whole entry): T3 sequence (P97612 whole entry)

[8] = Inhibition of MGL in African green monkey COS7 cells cytosolic fraction assessed as reduction in 2-arachidonoyl-[3H]-glycerol hydrolysis by scintillation counting method; format: cell-based, Chlorocebus aethiops; conditions: cos-7
[9] = test system: COS-7; assay: Inhibition of MGL in African green monkey COS7 cells cytosolic fraction assessed as reduction in 2-arachidonoyl-[3H]-glycerol hydrolysis at 50 uM by scintillation counting method; format: cell-based; conditions: Chlorocebus aethiops
[10] = biological target: T2, Cannabinoid receptor 2; assay: Agonist activity at human recombinant CB2 receptor expressed in CHO cell membranes by [35S]GTPgammaS binding assay; format: functional
Procedure, shortened: (§1)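 Membranes from CHO cells stably expressing human CB1 or CB2, 50 µg protein per well, in Tris buffer with 100 mM NaCl, 5 mM MgCl2, 1 mM DTT, 1 mM EDTA, 0.1% BSA, pH 7.4. Incubated 60 min at 30°C with 0.1 nM [35S]GTPγS, 30 µM GDP and compound in DMSO. Nonspecific binding defined with 30 µM GTPγS. Filtration and scintillation counting. Percent change relative to DMSO control, n=6. EC50/Emax from sigmoidal fit.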

[11] = biological target: T2, Cannabinoid receptor 2; assay: Agonist activity at human recombinant CB2 receptor expressed in CHO cell membranes assessed as stimulation of [35S]GTPgammaS binding relative to basal level; format: functional; procedure, shortened: as §1
[12] = biological target: T1, Cannabinoid receptor 1; assay: Agonist activity at human recombinant CB1 receptor expressed in CHO cell membranes assessed as stimulation of [35S]GTPgammaS binding relative to basal level; format: functional; procedure, shortened: as §1
[13] = test system: COS-7; assay: Inhibition of MGL in African green monkey COS7 cells cytosolic fraction assessed as reduction in 2-arachidonoyl-[3H]-glycerol hydrolysis at 1 uM by scintillation counting method; format: cell-based; conditions: Chlorocebus aethiops
[14] = Cytotoxicity against mouse NIH/3T3 cells after 24 hrs by neutral red assay; format: cell-based; conditions: NIH3T3, 24 h
Procedure, shortened: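 NIH3T3 mouse fibroblasts in DMEM with 10% FCS were seeded and after 24 h exposed to compound in DMSO (5-200 µM, six replicates) for 24 h. Viability measured by neutral red uptake (3 h dye incubation, then acetic acid/ethanol extraction). IC50 derived.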

T2 sequence (P34972 whole entry): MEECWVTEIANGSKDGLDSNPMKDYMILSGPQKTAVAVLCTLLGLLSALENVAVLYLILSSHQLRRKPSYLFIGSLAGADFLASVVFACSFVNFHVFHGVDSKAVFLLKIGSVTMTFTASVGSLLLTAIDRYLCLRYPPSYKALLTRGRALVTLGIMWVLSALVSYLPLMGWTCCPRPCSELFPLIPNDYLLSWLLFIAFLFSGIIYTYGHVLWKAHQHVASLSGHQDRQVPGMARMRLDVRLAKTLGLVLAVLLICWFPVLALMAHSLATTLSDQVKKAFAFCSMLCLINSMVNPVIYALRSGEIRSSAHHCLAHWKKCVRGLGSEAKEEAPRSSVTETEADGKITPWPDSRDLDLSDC
T1 sequence (P21554 whole entry): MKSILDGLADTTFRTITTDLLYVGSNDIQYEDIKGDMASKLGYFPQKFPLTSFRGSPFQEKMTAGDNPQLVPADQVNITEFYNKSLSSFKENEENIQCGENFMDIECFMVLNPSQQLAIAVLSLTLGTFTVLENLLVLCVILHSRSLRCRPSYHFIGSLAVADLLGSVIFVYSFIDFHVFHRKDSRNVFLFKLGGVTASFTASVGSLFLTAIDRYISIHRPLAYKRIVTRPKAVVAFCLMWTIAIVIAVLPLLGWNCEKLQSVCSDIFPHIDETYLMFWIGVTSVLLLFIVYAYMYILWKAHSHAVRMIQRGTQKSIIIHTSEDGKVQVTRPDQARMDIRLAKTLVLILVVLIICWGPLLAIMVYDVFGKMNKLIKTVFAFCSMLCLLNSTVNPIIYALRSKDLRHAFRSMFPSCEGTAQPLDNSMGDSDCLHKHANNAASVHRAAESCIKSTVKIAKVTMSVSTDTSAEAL

| SMILES | Ki [1] | Ki [2] | Ratio Ki [3] | Ratio Ki [4] | other results |
| --- | --- | --- | --- | --- | --- |
| CCCCCc1cc(O)cc(OCCCCCCCCCCC(=O)N[C@H](C)CO)c1 | 264 nM | 97.2 nM | 0.37 | 2.72 |  |
| CCCCCCC(C)(C)c1cc(O)cc(OCCCCCCCCCCC(=O)NC23CC4CC(CC(C4)C2)C3)c1 | > 10000 nM | > 10000 nM |  |  |  |
| CCCCCCc1ccc(O)cc1OCCCCCCCCCCC(=O)NC(CO)CO | > 10000 nM | 2370 nM | < 0.24 | > 4.22 |  |
| C=CCNCCCCCCCCCCCOc1cc(O)cc(CCCCC)c1 | 1140 nM | 1850 nM | 1.62 | 0.62 |  |
| CCCCCc1cc(O)cc(OCCCCCCCCCCC(=O)NC(CO)CO)c1 | > 10000 nM | 540 nM | < 0.05 | > 18.5 |  |
| CCCCCc1cc(O)cc(OCCCCCCCCCCC(=O)NN(C)C)c1 | 845 nM | 183 nM | 0.22 | 4.63 | Imax [5]: 42.9%; IC50 [6]: > 10000 nM; Imax [7]: 28.2%; IC50 [8]: > 10000 nM |
| CCCCCCC(C)(C)c1cc(O)cc(OCCCCCCCC(=O)NC(CO)CO)c1 | 178 nM | 815 nM | 4.6 | 0.22 |  |
| CCCCCCc1ccc(OCCCCCCCCCCCN2C(=O)c3ccccc3C2=O)cc1O |  |  |  |  | Imax [9]: 14.3%; IC50 [8]: > 50000 nM |
| CCCCCCc1ccc(OCCCCCCCCCCC(=O)NC23CC4CC(CC(C4)C2)C3)cc1O | > 10000 nM | > 10000 nM |  |  |  |
| CCCCCc1cc(O)cc(OCCCCCCCCCCC(=O)Nc2ccccc2)c1 | > 10000 nM | 128 nM | < 0.01 | > 78.2 | EC50 [10]: 701 nM; Emax [11]: -14.4% |
| CCCCCCC(C)(C)c1cc(O)cc(OCCCCCCCCCCCN2C(=O)c3ccccc3C2=O)c1 |  |  |  |  | Imax [9]: 14.4%; IC50 [8]: > 50000 nM |
| CCCCCCC(C)(C)c1cc(O)cc(OCCCCCCCCCCCNC(=O)C2CC2)c1 | 2070 nM | 650 nM | 0.31 | 3.18 |  |
| CCCCCCC(C)(C)c1ccc([C@@H]2C[C@H](O)CC[C@H]2CCCO)c(O)c1 |  |  |  |  | Emax [11]: 66.5%; Emax [12]: 72.1% |
| CCCCCCC(C)(C)c1cc(O)cc(OCCCCCCCCCCC(=O)N[C@H](C)CO)c1 | 132 nM | 21.2 nM | 0.16 | 6.24 |  |
| CCCCCc1cc(O)cc(OCCCCCCCCCCC(=O)NCc2ccccc2)c1 | > 10000 nM | 202 nM | < 0.02 | > 49.5 |  |
| CCCCCc1cc(O)cc(OCCCCCCCC(=O)N[C@H](C)CO)c1 | 12.8 nM | 119 nM | 9.32 | 0.11 |  |
| CCCCCc1cc(O)cc(OCCCCCCCCCCCN2C(=O)c3ccccc3C2=O)c1 |  |  |  |  | Imax [9]: 15.9%; IC50 [8]: > 50000 nM |
| CCCCCCc1c(O)cccc1OCCCCCCCCCCC(=O)NC12CC3CC(CC(C3)C1)C2 | > 10000 nM | > 10000 nM |  |  |  |
| CCCCCCc1ccc(OCCCCCCCCCCCNC(=O)C2CC2)cc1O | > 10000 nM | > 10000 nM |  |  |  |

| SMILES | Ki [1] | Ki [2] | Ratio Ki [3] | Ratio Ki [4] | other results |
| --- | --- | --- | --- | --- | --- |
| CCCCCCCCCCC[C@@H](C[C@@H]1OC(=O)[C@H]1CCCCCC)OC(=O)CNC=O |  |  |  |  | Imax [13]: 60% |
| CCCCCc1cc(O)cc(OCCCCCCCCCCC(=O)NCC(F)(F)F)c1 | 438 nM | 96.3 nM | 0.22 | 4.55 |  |
| CCCCCCC(C)(C)c1cc(O)cc(OCCCCCCCCCN2C(=O)c3ccccc3C2=O)c1 |  |  |  |  | Imax [9]: 18.8%; IC50 [8]: > 50000 nM |
| C=CCNC(=O)CCCCCCCCCCOc1cc(O)cc(CCCCC)c1 | 136 nM | 16.4 nM | 0.12 | 8.31 |  |
| CCCCCc1cc(O)cc(OCCCCCCCCCCC(=O)NC23CC4CC(CC(C4)C2)C3)c1 | > 10000 nM | > 10000 nM |  |  |  |
| CCCCCc1cc(O)cc(OCCCCCCCCCCCNC2CC2)c1 | 2080 nM | 1890 nM | 0.91 | 1.1 |  |
| CCCCCCC(C)(C)c1cc(O)cc(OCCCCCCCC(=O)N[C@H](C)CO)c1 | 17.2 nM | 50.2 nM | 2.92 | 0.34 | IC50 [14]: 69000 nM |
| CCCCCc1cc(O)cc(OCCCCCCCCCN2C(=O)c3ccccc3C2=O)c1 |  |  |  |  | Imax [9]: 16.8%; IC50 [8]: > 50000 nM |
| CCCCCCc1ccc(O)cc1OCCCCCCCCCCCN1C(=O)c2ccccc2C1=O |  |  |  |  | Imax [9]: 16.3%; IC50 [8]: > 50000 nM |
| CCCCCCc1ccc(O)cc1OCCCCCCCCCCCNC(=O)C1CC1 | 900 nM | 250 nM | 0.28 | 3.6 |  |
| CCCCCc1cc(O)cc(OCCCCCCCCCCCCNC2CC2)c1 | 830 nM | > 10000 nM | > 12.1 | < 0.08 |  |
| CCCCCc1cc(O)cc(OCCCCCCCCCCCNCc2ccccc2)c1 | 1240 nM | 830 nM | 0.67 | 1.49 |  |
| CCCCCCc1ccc(OCCCCCCCCCCC(=O)NC(CO)CO)cc1O | > 10000 nM | > 10000 nM |  |  |  |
| CCCCCc1cc(O)cc(OCCCCCCCCCCC(=O)NN2CCCCC2)c1 | 1780 nM | 678 nM | 0.38 | 2.63 | Imax [5]: 41.6%; IC50 [6]: > 10000 nM; Imax [7]: 41%; IC50 [8]: > 10000 nM |
| CCCCCc1cc(O)cc(OCCCCCCCCCCCNC(=O)C2CC2)c1 | 2770 nM | 460 nM | 0.17 | 6.02 |  |
| CCCCCCC(C)(C)c1cc(O)cc(OCCCCCCCCCCC(=O)NC(CO)CO)c1 | 1890 nM | 230 nM | 0.12 | 8.22 |  |
| CCCCCCC(C)(C)c1cc(O)cc(OCCCCCCCC(=O)NCC(F)(F)F)c1 | 397 nM | 27.9 nM | 0.07 | 14.2 |  |
| CCCCCCC(C)(C)c1cc(O)cc(OCCCCCCCC(=O)NC23CC4CC(CC(C4)C2)C3)c1 | > 10000 nM | > 10000 nM |  |  |  |
| CCCCCc1cc(O)cc(OCCCCCCCCCN[C@H](C)CO)c1 | 1060 nM | 1520 nM | 1.43 | 0.7 |  |
